# Test results: article PMC7315572 (ACS Omega, 2020)
# Key:
# [1] = test system: K562 human myelogenous leukemia cells; experiment: MTS cell viability assay in K562 cells; type: cell-based; details: 72 h
# Procedure, shortened: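 K562 cells were grown in IMDM with 10% FBS and 5% penicillin/streptomycin at 37 °C in 5% CO2. They were seeded at 2000 cells/well, left overnight, then given fresh medium containing the test compound for 72 h. MTS was added for 2 h, with absorbance read at 490 nm against a 690 nm reference. % cell death = (control − sample)/control × 100. IC50 came from dose-response curves, using triplicates from a single experiment ± SEM.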
# erythroid cells = details: cited from earlier work
# [2] = test system: γ-globin mRNA expression in the K562 human myelogenous leukemia cell line; experiment: γ-globin mRNA expression in K562 cells by RT-qPCR; type: cell-based; details: K562, concentration not printed (at or near LSD1 IC50)
# [3] = test system: γ-globin mRNA expression in human CD34+ erythroid progenitor cells; experiment: γ-globin mRNA expression in CD34+ erythroid progenitor cells by RT-qPCR; type: cell-based
# [4] = test system: β-globin mRNA expression in human CD34+ erythroid progenitor cells; experiment: β-globin mRNA expression in CD34+ erythroid progenitor cells by RT-qPCR; type: cell-based; details: for Fold increase in β-globin mRNA: concentration not given
# Townes SS mice = experiment: HbF induction in Townes SS mice; type: in vivo, mouse; details: 10 mg/kg, 2 weeks of treatment
# Procedure, shortened: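 Townes SS mice were dosed at 10 mg/kg for 2 weeks (route not specified). F-cells and F-reticulocytes were counted by flow cytometry on 5–10 μL of tail-vein blood. γ-Globin was measured by HPLC against each animal's pretreatment baseline. Each value is the mean of three animals + SEM.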
# recombinant LSD1/CoREST = recombinant LSD1/CoREST (Homo sapiens, UniProt O60341); details: IC50 ND; cited from earlier work
# spermine oxidase (SMOX) = details: cited from earlier work
compound,measurement,setting,value
"N[C@@H]1C[C@H]1c1ccccc1 (racemic) [Tranylcypromine, tranylcypromine]",Cytotoxicity in K562 cells (in words),[1],minimal cytotoxicity
same,Induction of HbF in erythroid cells (in words),erythroid cells,dose-dependent induction
"NC(=O)NO [HU, hydroxyurea]",Fold increase in γ-globin mRNA expression,[2],2.3 fold
same,"Increase in γ-globin mRNA (in words, compared with K562)",[3],analogous to levels observed in the K562 line
same,Fold increase in β-globin mRNA,[4],no effect
c1ccc([C@@H]2C[C@H]2NC2CCNCC2)cc1 [compound 2],Effect on β-globin mRNA levels (in words),[4]; both 20 and 50 nM,marked decrease
Nc1n[nH]c(NCc2ccccc2Oc2ccc(-c3ccccc3)cc2)n1 [compound 8],Increase in HbF-containing erythrocytes (F-cells),"Townes SS mice; Townes SS mice, flow cytometry",significant increases
same,Increase in γ-globin (HbF content) by HPLC relative to baseline/pretreatment,Townes SS mice; Townes mouse,87%
same,LSD1 % inhibition at 10 μM,recombinant LSD1/CoREST,ND (50.0% inhibition at 10 μM)[52]
same,Inhibition of spermine oxidase (SMOX) (in words),spermine oxidase (SMOX),inhibit
Hemin,Fold increase in γ-globin mRNA expression,[2],2.4 fold
same,"Increase in γ-globin mRNA (in words, compared with K562)",[3],analogous to levels observed in the K562 line
same,Fold increase in β-globin mRNA,[4],1.4 fold
